ChEMBL document CHEMBL4325900, “Antibacterial activity evaluation of synthetic novel pleuromutilin derivatives in vitro and in experimental infection mice” (2019)
≈ marks a conversion by molar mass, not a printed value.

How the values were obtained:
[1] = system: Staphylococcus aureus; experiment: Antibacterial activity against methicillin-sensitive Staphylococcus aureus after 24 hrs by NCCLS method; format: functional
How it was run: (§1)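 Broth microdilution in Mueller-Hinton broth. Stocks at 1280 µg/mL in aqueous 10-20% DMSO were diluted to 128 µg/mL, then serially 2-fold diluted giving final concentrations of 64 down to 0.125 µg/mL. Overnight MHB cultures were diluted to 10^6~10^7 CFU/mL, and 100 µL was added per well. Plates ran 24 h at 37°C. MIC was read from OD against an MHB blank, in triplicate.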

[2] = system: Staphylococcus aureus; experiment: Antibacterial activity against methicillin-resistant Staphylococcus aureus after 24 hrs by NCCLS method; format: functional
How it was run: (§2)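 Broth microdilution in Mueller-Hinton broth. Stocks at 1280 µg/mL in aqueous 10-20% DMSO, diluted to 128 µg/mL, then 2-fold serially to final 64 down to 0.125 µg/mL. Overnight MHB cultures diluted to 10^6~10^7 CFU/mL and added 1:1 to compound. Incubated 24 h at 37°C. MIC read from OD against MHB blank. Three parallels per concentration.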

[3] = system: Staphylococcus epidermidis; experiment: Antibacterial activity against methicillin-sensitive Staphylococcus epidermidis after 24 hrs by NCCLS method; format: functional; how it was run: as §2
[4] = system: Staphylococcus epidermidis; experiment: Antibacterial activity against methicillin-resistant Staphylococcus epidermidis after 24 hrs by NCCLS method; format: functional; how it was run: as §2
[5] = system: Enterococcus faecium; experiment: Antibacterial activity against Enterococcus faecium after 24 hrs by NCCLS method; format: functional; how it was run: as §1
[6] = system: Enterococcus faecalis; experiment: Antibacterial activity against Enterococcus faecalis after 24 hrs by NCCLS method; format: functional; how it was run: as §1
[7] = system: Escherichia coli; experiment: Antibacterial activity against Escherichia coli ATCC 11775 after 24 hrs by NCCLS method; format: functional; conditions: DSM 30083 = JCM 1649 = ATCC 11775, 24 h; how it was run: as §1
[8] = system: Pasteurella multocida; experiment: Antibacterial activity against Pasteurella multocida after 24 hrs by NCCLS method; format: functional; how it was run: as §1
[9] = system: Staphylococcus aureus; experiment: Bactericidal activity against exponential phase of methicillin-resistant Staphylococcus aureus after 1 to 4 hrs by time kill kinetics assay; format: functional, organism-based
How it was run: (§3)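 Exponential-phase S. aureus (4 h at 37°C, 120 rpm) diluted to ~2×10^7 CFU/mL in MHB and mixed 1:1 with MHB containing twice the desired compound concentration. Shaken at 37°C, 120 rpm. Samples at 1, 2, 3 and 4 h washed with PBS, diluted, spot-plated on MH agar, counted after ~18 h at 37°C as log10 CFU/mL. Triplicate, mean±s.d.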

[10] = system: Staphylococcus aureus; experiment: Bactericidal activity against exponential phase of methicillin-resistant Staphylococcus aureus assessed as time required for complete bacterial killing at 8 times MIC by time kill kinetics assay; format: functional; how it was run: as §3
[11] = system: Staphylococcus aureus; experiment: Bactericidal activity against exponential phase of methicillin-resistant Staphylococcus aureus assessed as time required for complete bacterial killing at 4 times MIC by time kill kinetics assay; format: functional; how it was run: as §3
[12] = system: Staphylococcus aureus; experiment: Antibacterial activity against methicillin-resistant Staphylococcus aureus clinical isolates infected in ip dosed mouse assessed as reduction in bacterial infection administered 1 hr after infection and measured after 7 days; format: functional
How it was run: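 Kunming mice, half male and half female, 19-23 g, 10 per group. Infected i.p. with 0.5 mL clinical MRSA isolate suspension (~10^7 CFU/mL). Single i.p. dose 1 h post-infection, five dose levels between 7.0 and 50.0 mg/kg depending on compound. Vehicle was DMSO:Tween-80:water 1:1:8, or water for valnemulin. ED50 by Probit analysis from survival after 7 days; 95% confidence ranges.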

[13] = system: Staphylococcus aureus; experiment: Antibacterial activity against methicillin-resistant Staphylococcus aureus infected in Kunming mouse assessed as mouse survival at 40 mg/kg, ig qd treated for 3 consecutive days and measured during compound treatment relative to control; format: functional; conditions: po
How it was run: (§4)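 Female Kunming mice, 22±2 g, made neutropenic with cyclophosphamide i.p., 150 mg/kg 4 days and 100 mg/kg 1 day before infection. Infected i.p. with 0.5 mL suspension of clinical MRSA isolate. Intragastric dosing at 20 or 40 mg/kg/d, starting 1 h post-infection, once daily for 3 consecutive days. Survival monitored.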

[14] = system: Staphylococcus aureus; experiment: Antibacterial activity against methicillin-resistant Staphylococcus aureus infected in Kunming mouse assessed as mouse survival at 40 mg/kg, ig qd treated for 3 consecutive days and measured at day 5 relative to control; format: functional; conditions: po, 120 h; how it was run: as §4
[15] = system: Staphylococcus aureus; experiment: Antibacterial activity against methicillin-resistant Staphylococcus aureus infected in Kunming mouse assessed as mouse survival at 40 mg/kg, ig qd treated for 3 consecutive days and measured at day 6 relative to control; format: functional; conditions: po, 144 h; how it was run: as §4
[16] = system: Staphylococcus aureus; experiment: Antibacterial activity against methicillin-resistant Staphylococcus aureus infected in Kunming mouse assessed as mouse survival at 20 mg/kg, ig qd treated for 3 consecutive days and measured up to 10 days relative to control; format: functional; conditions: po, 240 h; how it was run: as §4
[17] = system: Escherichia coli; experiment: Potency index, ratio of MIC for Valnemulin hydrochloride to MIC for test compound for antibacterial activity against Escherichia coli ATCC 11775 after 24 hrs by NCCLS method; format: functional, DSM 30083 = JCM 1649 = ATCC 11775

SMILES | MIC [1] [µg/mL] | MIC [2] [µg/mL] | MIC [3] [µg/mL] | MIC [4] [µg/mL] | MIC [5] [µg/mL] | MIC [6] [µg/mL] | MIC [7] [µg/mL] | MIC [8] [µg/mL] | Activity [9] | Time [10] [h] | Time [11] [h] | ED50 [12] [mg/kg] | survival at 40 mg/kg [13] [%] | survival at 40 mg/kg [14] [%] | survival at 40 mg/kg [15] [%] | survival at 20 mg/kg [16] [%] | Ratio [17]
C=C[C@]1(C)C[C@@H](OC(=O)CSc2nc(NC(=O)CNC3CCCCC3)c3cc[nH]c3n2)[C@]2(C)[C@H](C)CC[C@]3(CCC(=O)[C@H]32)[C@@H](C)[C@@H]1O | 0.5 (≈ 0.751 µM) | 1 (≈ 1.5 µM) | 0.5 (≈ 0.751 µM) | 0.5 (≈ 0.751 µM) | 0.5 (≈ 0.751 µM) | 64 (≈ 96.1 µM) | > 64 | 64 (≈ 96.1 µM) |  |  |  |  |  |  |  |  | 
C=C[C@]1(C)C[C@@H](OC(=O)CSc2nc(NC(=O)CN3CCC(c4ccccc4)CC3)c3cc[nH]c3n2)[C@]2(C)[C@H](C)CC[C@]3(CCC(=O)[C@H]32)[C@@H](C)[C@@H]1O | 0.25 (≈ 0.343 µM) | 0.25 (≈ 0.343 µM) | 0.25 (≈ 0.343 µM) | 0.25 (≈ 0.343 µM) |  |  |  |  |  |  |  |  |  |  |  |  | 
C=C[C@]1(C)C[C@@H](OC(=O)CSc2nc(NC(=O)CN3CCC(N(C)C)CC3)c3cc[nH]c3n2)[C@]2(C)[C@H](C)CC[C@]3(CCC(=O)[C@H]32)[C@@H](C)[C@@H]1O | 0.5 (≈ 0.719 µM) | 1 (≈ 1.44 µM) | 0.5 (≈ 0.719 µM) | 0.5 (≈ 0.719 µM) | 1 (≈ 1.44 µM) | 64 (≈ 92.1 µM) | > 64 | 64 (≈ 92.1 µM) |  |  |  |  |  |  |  |  | 
C=C[C@]1(C)C[C@@H](OC(=O)CSc2nc(N)c3cc[nH]c3n2)[C@]2(C)[C@H](C)CC[C@]3(CCC(=O)[C@H]32)[C@@H](C)[C@@H]1O | 1 (≈ 1.9 µM) | 1 (≈ 1.9 µM) | 1 (≈ 1.9 µM) | 2 (≈ 3.8 µM) | 1 (≈ 1.9 µM) | 64 (≈ 122 µM) | > 64 | 64 (≈ 122 µM) |  |  |  |  |  |  |  |  | 
C=C[C@]1(C)C[C@@H](OC(=O)CSc2nc(NC(=O)CN3CCCC3)c3cc[nH]c3n2)[C@]2(C)[C@H](C)CC[C@]3(CCC(=O)[C@H]32)[C@@H](C)[C@@H]1O | 0.0625 (≈ 0.098 µM) | 0.0625 (≈ 0.098 µM) | 0.0625 (≈ 0.098 µM) | 0.0625 (≈ 0.098 µM) | 0.0625 (≈ 0.098 µM) | 64 (≈ 100 µM) | 32 (≈ 50.2 µM) | 16 (≈ 25.1 µM) | Dose-dependent effect | 2 | 4 | 16 | > 90 | 70 | 80 | 30 | 
C=C[C@]1(C)C[C@@H](OC(=O)CSc2nc(NC(=O)CN3CCN(C)CC3)c3cc[nH]c3n2)[C@]2(C)[C@H](C)CC[C@]3(CCC(=O)[C@H]32)[C@@H](C)[C@@H]1O | 0.125 (≈ 0.187 µM) | 1 (≈ 1.5 µM) | 0.25 (≈ 0.375 µM) | 0.5 (≈ 0.75 µM) | 0.5 (≈ 0.75 µM) | 64 (≈ 96 µM) | > 64 | 32 (≈ 48 µM) |  |  |  |  |  |  |  |  | 
C=C[C@]1(C)C[C@@H](OC(=O)CSc2nc(NC(=O)CN(CC)CC)c3cc[nH]c3n2)[C@]2(C)[C@H](C)CC[C@]3(CCC(=O)[C@H]32)[C@@H](C)[C@@H]1O | 0.0625 (≈ 0.0977 µM) | 0.0625 (≈ 0.0977 µM) | 0.0625 (≈ 0.0977 µM) | 0.125 (≈ 0.195 µM) | 0.125 (≈ 0.195 µM) | 32 (≈ 50 µM) | 16 (≈ 25 µM) | 64 (≈ 100 µM) |  |  |  | 27.7 |  |  |  |  | 2
C=C[C@]1(C)C[C@@H](OC(=O)CSc2nc(NC(=O)CN3CCCCC3)c3cc[nH]c3n2)[C@]2(C)[C@H](C)CC[C@]3(CCC(=O)[C@H]32)[C@@H](C)[C@@H]1O | 0.0625 (≈ 0.0959 µM) | 0.125 (≈ 0.192 µM) | 0.0625 (≈ 0.0959 µM) | 0.125 (≈ 0.192 µM) | 0.125 (≈ 0.192 µM) | 32 (≈ 49.1 µM) | 64 (≈ 98.2 µM) | 32 (≈ 49.1 µM) |  |  |  | 19.7 |  |  |  |  | 
